17 molecules from ChEMBL document CHEMBL1142121, “Triterpenoids from the floral spikes of Betula platyphylla var. japonica and their reversing activity against multidrug-resistant cancer cells” (J Nat Prod, 2007) can be followed below.

Molecules are shown by their SMILES.

Holding throughout (assay type): cell-based
One test concerns MCF7. The experiment in a line: Cytotoxicity against human MCF7 cells after 48 hrs by MTT assay. Conditions: MCF7, 48 h. Put shortly: (§1)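 MCF7 or COLO205 cells in RPMI1640 with 10% FBS, seeded at 5 × 10^3 cells and preincubated 24 h. Graded concentrations (DMSO final <0.5%) were then applied for 48 h at 37 °C, 5% CO2. Proliferation read by MTT. IC50 was the concentration halving absorbance versus vehicle-treated controls. Mean ± SE of 3–4 experiments.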
Background: Formazan colour is commonly taken as a measure of viable cells.

The test system of a further test is COLO 205. The experiment in a line: Cytotoxicity against human COLON205 cells after 48 hrs by MTT assay. Particulars: COLO 205, 48 h. Put shortly:
as §1

The nature of test [1]: Cytotoxicity against human doxorubicin-resistant K562/Adr cells after 48 hrs by MTT assay. An outline of the steps: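 Doxorubicin-resistant K562/Adr cells, maintained in RPMI1640/10% FBS containing 0.5 µM doxorubicin. Seeded at 1 × 10^4 cells/well, preincubated 24 h, then incubated 48 h at 37 °C, 5% CO2 with graded test concentrations (DMSO final <0.5%). MTT read-out. IC50 was 50% of vehicle-control absorbance. Mean ± SE, 3–4 experiments.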

The test system of the next test is K562. The experiment in a line: Cytotoxicity against human K562 cells after 48 hrs by MTT assay. Particulars: K562, 48 h. Put shortly:
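K562 leukemia cells, 1 × 10^4 cells/well in medium with 10% FBS, preincubated 24 h. Test samples were then added at various concentrations (DMSO final <0.5%) for 48 h at 37 °C, 5% CO2. MTT assay. IC50 was 50% absorbance relative to vehicle controls. Mean ± SE from 3–4 experiments.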

The subject of the next test is KB. Put plainly: Cytotoxicity against human KB cells after 48 hrs by MTT assay. An outline of the steps: (§2)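 KB and KB-C2 cells grown in DMEM with 10% FBS, with KB-C2 maintained with 2 µg/mL colchicine. 5 × 10^3 cells/well were preincubated 24 h, then exposed 48 h at 37 °C, 5% CO2 to graded concentrations (DMSO final <0.5%). MTT read-out. IC50 was the concentration giving 50% of vehicle-control absorbance. Mean ± SE of 3–4 experiments.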

The nature of test [2]: Cytotoxicity against human colchicine-resistant KBC2 cells in presence of 2.5 uM colchicine after 48 hrs by MTT assay. Particulars: KB-C2, 48 h. An outline of the steps: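 Colchicine-resistant KB-C2 cells, maintained in DMEM/10% FBS with 2 µg/mL colchicine. Seeded at 5 × 10^3 cells/well, preincubated 24 h, then given graded test concentrations (DMSO final <0.5%) together with 2.5 µM colchicine for 48 h at 37 °C, 5% CO2. MTT read-out. IC50 was 50% of vehicle-control absorbance. Mean ± SE, 3–4 experiments.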

Test [3] in a line: Cytotoxicity against human colchicine-resistant KBC2 cells after 48 hrs by MTT assay. Particulars: KB-C2, 48 h. Put shortly: as §2
Test [4] can be described thus: Cytotoxicity against human doxorubicin-resistant K562/Adr cells in presence of 1 uM doxorubicin after 48 hrs by MTT assay.

With `C=C(C)[C@@H]1CC[C@]2(C(=O)O)CC[C@]3(C)[C@H](CC[C@@H]4[C@@]5(C)CCC(=O)C(C)(C)[C@@H]5CC[C@]43C)[C@@H]12` [BETUNOLIC ACID], the IC50 in the test on MCF7 was 49 µM; with COLO 205, 36.8 µM; in test [1], 73.5 µM; with K562 it was 16.1 µM; with KB, 3.8 µM; in test [2], 0.64 µM. Also, the IC50 in test [3] was found to be 2.3 µM; in test [4] it was 48.4 µM.

For the molecule `CC(C)(O)[C@H]1CC[C@@](C)([C@H]2CC[C@]3(C)[C@@H]2CC[C@@H]2[C@@]4(C)CCC(=O)C(C)(C)[C@@H]4CC[C@]23C)O1` [OCOTILLONE], the 50% inhibitory concentration (IC50) was more than 100 µM with MCF7; more than 100 µM in the test with COLO 205; more than 100 µM in test [1]; more than 100 µM in the test with K562; more than 100 µM with KB; 64.2 µM in test [2]. In addition, the IC50 in test [3] and in test [4] was more than 100 µM each time.

As for `CC(C)(O)[C@H]1CC[C@@](C)([C@H]2CC[C@]3(C)[C@@H]2CC[C@@H]2[C@@]4(C)CC[C@@H](O)C(C)(C)[C@@H]4CC[C@]23C)O1`, the IC50 in the test with MCF7 was 57.9 µM; in test [1], 73.9 µM; in the test with K562, 48.5 µM; with KB, 43.4 µM; in test [2], 28.6 µM; in test [3] it was 55.3 µM. Further, the concentration for half-maximal inhibition (IC50) in test [4] is 45.2 µM.

As to `C=C(C)[C@@H]1CC[C@]2(C)[C@H](CC[C@@H]3[C@@H]([C@]4(C)CC[C@H](C(C)(C)O)O4)CC[C@]32C)[C@@]1(C)CCC(=O)OC` [METHYL SHOREATE], the IC50 was 59.7 µM in the test with MCF7; 67.7 µM with COLO 205; 50.9 µM in test [1]; 45.3 µM with K562; 66.6 µM in the test on KB; 20.1 µM in test [2]. The half-inhibitory concentration (IC50) amounted to 93.5 µM in test [3] and 47.1 µM in test [4].

Regarding `CC(C)(O)[C@H]1CC[C@@](C)([C@H]2CC[C@]3(C)[C@@H]2CC[C@@H]2[C@@]4(C)CC[C@@H](OC(=O)CC(=O)O)C(C)(C)[C@@H]4CC[C@]23C)O1`, the half-inhibitory concentration (IC50) with MCF7 is 64.1 µM; in the test with COLO 205, 55.6 µM; in test [1], 47.2 µM; in the test with K562, 57.5 µM; in the test on KB, 60.8 µM; in test [2] it was 65.5 µM. For the same molecule, the IC50 was 69.6 µM in test [3] and 42.5 µM in test [4].

As for `CC1(C)[C@H](O)CC[C@]2(C)[C@H]3CC[C@@H]4[C@@H]([C@]5(C)CCC(=O)O5)CC[C@@]4(C)[C@]3(C)CC[C@@H]12` [CABRALEAHYDROXYLACTONE], the concentration for half-maximal inhibition (IC50) with MCF7 was more than 100 µM; with COLO 205 it was more than 100 µM; in test [1], more than 100 µM; in the test with K562, more than 100 µM; in the test with KB, more than 100 µM; in test [2], 20.6 µM. For the same molecule, the IC50 in test [3] and in test [4] was more than 100 µM each time.

`COC(=O)CC(=O)O[C@@H]1CC[C@]2(C)[C@H]3CC[C@@H]4[C@@H]([C@]5(C)CCC(=O)O5)CC[C@@]4(C)[C@]3(C)CC[C@H]2C1(C)C`: the IC50 was more than 100 µM in the test with MCF7; more than 100 µM with COLO 205; 56.1 µM in test [1]; 47.2 µM in the test with K562; 58 µM with KB; 3.3 µM in test [2]. In addition, the 50% inhibitory concentration (IC50) came to 30.4 µM in test [3] and 26.5 µM in test [4].

Take `CC(=O)O[C@@H]1C[C@@H]2[C@@]3(C)CC[C@@H](OC(C)=O)C(C)(C)[C@@H]3CC[C@@]2(C)[C@]2(C)CC[C@H]([C@]3(C)CC[C@H](C(C)(C)O)O3)[C@@H]12`: the IC50 in the test with MCF7 is 78.4 µM; in the test on COLO 205, 58 µM; in test [1], 33.2 µM; with K562, 26.2 µM; in the test with KB it was 35.1 µM; in test [2], 3 µM. For the same molecule, the concentration for half-maximal inhibition (IC50) in test [3] was 62.2 µM; in test [4], 23.9 µM.

Take `CC(C)=CCC[C@](C)(O)[C@H]1CC[C@]2(C)[C@@H]1CC[C@@H]1[C@@]3(C)CCC(=O)C(C)(C)[C@@H]3CC[C@]12C` [DIPTEROCARPOL]: the concentration for half-maximal inhibition (IC50) was more than 100 µM in the test with MCF7; more than 100 µM in the test with COLO 205; more than 100 µM in test [1]; more than 100 µM in the test with K562; more than 100 µM in the test with KB; 38.2 µM in test [2]. For the same molecule, the IC50 in test [3] and in test [4] was more than 100 µM each time.

Consider `C=C1CC[C@]2(C)CC[C@]3(C)[C@H](CC[C@@H]4[C@@](C)(CCC(=O)O)[C@H](C(=C)C)CC[C@]43C)[C@@H]2[C@H]1C`, for which the 50% inhibitory concentration (IC50) (with MCF7; in the test on COLO 205; in test [1]; with K562; in the test on KB; in test [2]) was more than 100 µM each time. Besides, the concentration for half-maximal inhibition (IC50) in test [3] and in test [4] was more than 100 µM each time.

Consider `CC(C)(O)[C@H]1CC[C@@]2(C)C1CC[C@]1(C)[C@@H]2CC[C@@H]2[C@@]3(C)CCC(=O)C(C)(C)[C@@H]3CC[C@]21C` (stereo not given in full) [HYDROXYHOPANONE], for which the IC50 with MCF7 was more than 100 µM; in the test with COLO 205, 77.1 µM; in test [1], more than 100 µM; in the test with K562, more than 100 µM; in the test on KB, more than 100 µM; in test [2] it was more than 100 µM. For the same molecule, the IC50 in test [3] and in test [4] was more than 100 µM in each case.

`C=C(C)[C@@H]1CC[C@]2(C)[C@H](CCC3=C4CC(C)(C)CC[C@]4(C)CC[C@]32C)[C@@]1(C)CCC(=O)O`: the IC50 in the test with MCF7 was 37.4 µM; with COLO 205, 38.1 µM; in test [1] it was 25.9 µM; in the test with K562, 28 µM; in the test on KB, 27.5 µM; in test [2], 36.3 µM. Also, the results for the IC50 in test [3] and in test [4] were 58 µM and 24.8 µM, respectively.

Take `CC(=O)O[C@@H]1C[C@@H]2[C@@]3(C)CC[C@@H](OC(=O)CC(=O)O)C(C)(C)[C@@H]3CC[C@@]2(C)[C@]2(C)CC[C@H]([C@]3(C)CC[C@H](C(C)(C)O)O3)[C@@H]12` [PAPYRIFERIC ACID]: the half-inhibitory concentration (IC50) in the test with MCF7 came out at 71.7 µM; in the test with COLO 205, 52.2 µM; in test [1], 42.5 µM; in the test on K562, 47.6 µM; in the test with KB, 47.8 µM; in test [2] it was 60.1 µM. Also, the concentration for half-maximal inhibition (IC50) is 66 µM in test [3] and 34.5 µM in test [4].

Consider `CC1(C)C(=O)CC[C@]2(C)[C@H]3CC[C@@H]4[C@@H]([C@]5(C)CCC(=O)O5)CC[C@@]4(C)[C@]3(C)CC[C@@H]12` [CABRALELACTONE], for which the IC50 in the test on MCF7 was 97.9 µM; in the test with COLO 205 it was more than 100 µM; in test [1], more than 100 µM; with K562 it was more than 100 µM; in the test with KB, 63.5 µM; in test [2], 28.5 µM. For the same molecule, the IC50 in test [3] and in test [4] was more than 100 µM in each case.

As to `CC(=O)O[C@@H]1C[C@@H]2[C@@]3(C)CC[C@@H](O)C(C)(C)[C@@H]3CC[C@@]2(C)[C@]2(C)CC[C@H]([C@]3(C)CC[C@H](C(C)(C)O)O3)[C@@H]12`, the IC50 with MCF7 turned out to be 34.2 µM; in the test on COLO 205 it was 36.7 µM; in test [1] it was 15.4 µM; with K562 it was 27.5 µM; with KB, 36.5 µM; in test [2], 3.5 µM. Moreover, the figures for the IC50 in test [3] and in test [4] were 25.7 µM and 15.3 µM, respectively.

On to `CC(C)(O)[C@@H]1CC[C@@](C)([C@H]2CC[C@]3(C)[C@@H]2CC[C@@H]2[C@@]4(C)CCC(=O)C(C)(C)[C@@H]4CC[C@]23C)O1` [CABRALEONE], for which the concentration for half-maximal inhibition (IC50) with MCF7 was more than 100 µM; in the test on COLO 205, more than 100 µM; in test [1], more than 100 µM; with K562 it was more than 100 µM; with KB it was more than 100 µM; in test [2] it was 62.4 µM. In addition, the 50% inhibitory concentration (IC50) in test [3] and in test [4] was more than 100 µM throughout.

`C=C(C)[C@@H](O)CC[C@](C)(O)[C@H]1CC[C@]2(C)[C@@H]1CC[C@@H]1[C@@]3(C)CCC(=O)C(C)(C)[C@@H]3CC[C@]12C`: the IC50 was found to be 73.1 µM in the test on MCF7; 58.8 µM with COLO 205; 35.9 µM in test [1]; 40.2 µM with K562; 70.2 µM with KB; 29.8 µM in test [2]. The concentration for half-maximal inhibition (IC50) turned out to be 78.5 µM in test [3] and 50.4 µM in test [4].

A word on the IC50: it is the midpoint of a concentration-inhibition curve.
